Test results taken from ChEMBL document CHEMBL3297648, “Diterpenoids from the Chinese liverwort Heteroscyphus tener and their antiproliferative effects” (J Nat Prod, 2014).
The source made the active and inactive calls. No cut-off for these calls is given here.

Legend:
DU-145 [1] = assay: Increase in H2AX protein expression in human DU145 cells at 20 uM after 2 to 48 hrs by western blot analysis; assay type: functional, cell-based
In short: (§1)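 Cells treated at 20 μM for various times, lysed in RIPA buffer with protease/phosphatase inhibitors, protein quantified by BCA. Equal protein run on 12% SDS-PAGE, transferred to nitrocellulose, blocked 1 h in 5% milk/TBST, primary antibodies overnight at 4 °C, secondary 1:2000 for 45 min, ECL detection on film. GAPDH used as loading control.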

[2] = molecular target: Breast cancer type 1 susceptibility protein (Homo sapiens) (UniProt P38398); assay: Inactivation of BRCA1 in human PC3 cells assessed as decline in BRCA1 phosphorylation at Ser1524 at 20 uM after 8 hrs by western blot analysis; assay type: cell-based; details: PC-3; in short: as §1
Sequence of Breast cancer type 1 susceptibility protein (Homo sapiens) (P38398 whole entry, looked up): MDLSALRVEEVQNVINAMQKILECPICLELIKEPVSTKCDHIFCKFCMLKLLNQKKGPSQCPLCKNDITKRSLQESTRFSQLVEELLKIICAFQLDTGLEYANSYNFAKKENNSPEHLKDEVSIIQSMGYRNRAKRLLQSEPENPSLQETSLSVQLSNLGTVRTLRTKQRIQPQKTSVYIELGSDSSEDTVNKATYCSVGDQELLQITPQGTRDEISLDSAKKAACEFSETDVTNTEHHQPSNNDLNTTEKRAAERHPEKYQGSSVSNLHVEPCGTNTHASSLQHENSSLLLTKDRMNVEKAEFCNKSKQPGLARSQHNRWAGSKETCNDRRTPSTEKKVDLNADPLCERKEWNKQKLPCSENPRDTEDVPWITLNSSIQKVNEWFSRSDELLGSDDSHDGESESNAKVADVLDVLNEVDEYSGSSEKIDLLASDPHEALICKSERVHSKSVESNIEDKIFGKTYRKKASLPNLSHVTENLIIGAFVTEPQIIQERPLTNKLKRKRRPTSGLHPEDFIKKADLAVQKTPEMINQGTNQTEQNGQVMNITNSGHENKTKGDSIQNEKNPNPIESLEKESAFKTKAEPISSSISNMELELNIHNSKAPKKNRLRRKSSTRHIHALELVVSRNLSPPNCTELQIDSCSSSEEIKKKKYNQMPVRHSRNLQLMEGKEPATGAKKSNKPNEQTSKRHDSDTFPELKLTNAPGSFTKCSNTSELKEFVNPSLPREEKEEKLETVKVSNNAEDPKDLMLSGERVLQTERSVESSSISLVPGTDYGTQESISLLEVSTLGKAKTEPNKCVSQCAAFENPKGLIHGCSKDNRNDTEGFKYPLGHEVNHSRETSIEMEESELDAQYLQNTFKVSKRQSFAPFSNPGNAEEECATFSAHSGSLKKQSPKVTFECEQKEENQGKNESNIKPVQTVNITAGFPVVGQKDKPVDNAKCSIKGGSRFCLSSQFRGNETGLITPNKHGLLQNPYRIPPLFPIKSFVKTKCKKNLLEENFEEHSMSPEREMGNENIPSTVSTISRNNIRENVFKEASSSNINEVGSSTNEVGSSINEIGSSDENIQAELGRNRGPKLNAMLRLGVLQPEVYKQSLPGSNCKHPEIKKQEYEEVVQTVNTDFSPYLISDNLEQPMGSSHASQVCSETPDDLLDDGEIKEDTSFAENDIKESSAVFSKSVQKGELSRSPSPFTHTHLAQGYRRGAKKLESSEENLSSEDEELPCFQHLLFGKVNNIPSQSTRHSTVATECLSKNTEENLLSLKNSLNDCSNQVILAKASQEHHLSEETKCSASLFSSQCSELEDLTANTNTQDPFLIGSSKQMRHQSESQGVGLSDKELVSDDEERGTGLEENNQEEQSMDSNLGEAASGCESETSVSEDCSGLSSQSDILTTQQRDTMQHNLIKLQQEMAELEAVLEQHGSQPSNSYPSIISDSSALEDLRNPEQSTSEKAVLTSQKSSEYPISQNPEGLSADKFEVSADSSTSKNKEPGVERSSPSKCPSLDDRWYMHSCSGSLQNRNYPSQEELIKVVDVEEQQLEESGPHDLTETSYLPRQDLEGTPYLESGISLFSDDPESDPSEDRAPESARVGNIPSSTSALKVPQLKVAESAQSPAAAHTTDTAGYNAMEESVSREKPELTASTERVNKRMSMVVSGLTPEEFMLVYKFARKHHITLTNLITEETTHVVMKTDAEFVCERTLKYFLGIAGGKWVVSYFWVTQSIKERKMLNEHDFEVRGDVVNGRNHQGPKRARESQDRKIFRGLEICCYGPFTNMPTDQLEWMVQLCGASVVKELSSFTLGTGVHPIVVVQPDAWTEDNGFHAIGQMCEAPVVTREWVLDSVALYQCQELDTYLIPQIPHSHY

[3] = Decrease in BRCA1 protein expression in human PC3 cells at 20 uM after 2 to 48 hrs by western blot analysis; assay type: functional, cell-based; details: PC-3; in short: as §1
[4] = molecular target: Breast cancer type 1 susceptibility protein (Homo sapiens) (UniProt P38398); assay: Inactivation of BRCA1 in human DU145 cells assessed as decline in BRCA1 phosphorylation at Ser1524 at 20 uM by western blot analysis; assay type: cell-based; details: DU-145; in short: as §1
[5] = Decrease in BRCA1 protein expression in human DU145 cells at 20 uM after 2 to 48 hrs by western blot analysis; assay type: functional, cell-based; details: DU-145; in short: as §1
[6] = Cell cycle arrest at G0/G1 phase in human PC3 cells after 24 hrs by propidium iodide staining based flow cytometry; assay type: functional; details: PC-3
NCI-H292 = assay: Antiproliferative activity against human NCI-H292 cells assessed as inhibition of cell viability after 24 hrs by MTT assay; assay type: functional, cell-based; details: NCI-H292, 24 h
In short: (§2)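 Cells grown to 50–70% confluence (RWPE1 in K-SFM with pituitary extract and EGF; the other lines in RPMI 1640 with 10% FBS), 5% CO2, 37 °C. Treated for 24 h with DMSO vehicle, compounds, or cisplatin as positive control. MTT (5 mg/mL) added for 4 h, formazan dissolved in DMSO, absorbance read at 570 nm. Viability taken relative to untreated cells after blank subtraction, IC50 fitted from % viability, at least three experiments.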

[7] = Antiproliferative activity against HBE cells assessed as inhibition of cell viability after 24 hrs by MTT assay; assay type: cell-based; details: Homo sapiens; in short: as §2
[8] = Cell cycle arrest in human PC3 cells assessed as accumulation at G0/G1 phase at 20 uM after 24 hrs by propidium iodide staining based flow cytometry (reference value: 66.57%); assay type: functional; details: PC-3
[9] = Cell cycle arrest in human PC3 cells assessed as accumulation at G2/M phase at 20 uM after 24 hrs by propidium iodide staining based flow cytometry (reference value: 10.43%); assay type: functional; details: PC-3
DU-145 [10] = assay: Cell cycle arrest in human DU145 cells assessed as accumulation at S phase at 10 uM after 24 hrs by propidium iodide staining based flow cytometry (reference value: 25.94%); assay type: functional
DU-145 [11] = assay: Cell cycle arrest in human DU145 cells assessed as accumulation at G2/M phase at 20 uM after 24 hrs by propidium iodide staining based flow cytometry (reference value: 10.44%); assay type: functional
[12] = Decrease in cyclin D1 protein expression in human PC3 cells by western blot analysis; assay type: functional, cell-based; details: PC-3, TDE = time-dependent effect
In short: (§3)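 Western blot of cyclin D1, cyclin E, Cdk4 and p21 in PC3 and DU145 lysates. Lysis in RIPA buffer plus protease inhibitors, BCA quantification, 12% SDS-PAGE, nitrocellulose transfer, milk block, primaries overnight at 4 °C, secondary 1:2000 for 45 min, ECL read-out. GAPDH served as loading control.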

[13] = Decrease in cyclin D1 protein expression in human DU145 cells by western blot analysis; assay type: functional, cell-based; details: DU-145, TDE = time-dependent effect; in short: as §3
[14] = Decrease in Cdk4 protein expression in human DU145 cells after 2 to 48 hrs by western blot analysis; assay type: functional, cell-based; details: DU-145; in short: as §3
PC-3 [15] = assay: Increase in p21CIP1 protein expression in human PC3 cells after 2 to 48 hrs by western blot analysis; assay type: functional, cell-based; in short: as §3
PC-3 [16] = assay: Induction of apoptosis in human PC3 cells assessed as late apoptotic cells at 20 uM after 4 hrs by Annexin V-FITC/propidium iodide staining based flow cytometry (reference value: 7.92%); assay type: functional
In short: (§4)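 Cells seeded in 6-well plates for 24 h, then given 20 μM for the stated times. Cells were trypsinized, PBS-washed, stained with annexin V-FITC/PI, and analysed immediately by flow cytometry. Means ± SD of three independent experiments; Student's t test against untreated control.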

PC-3 [17] = assay: Induction of apoptosis in human PC3 cells assessed as necrotic cells at 20 uM after 8 hrs by Annexin V-FITC/propidium iodide staining based flow cytometry (reference value: 0.98%); assay type: functional; in short: as §4
PC-3 [18] = assay: Induction of apoptosis in human PC3 cells assessed as early apoptotic cells at 20 uM after 12 hrs by Annexin V-FITC/propidium iodide staining based flow cytometry (reference value: 0.79%); assay type: functional; in short: as §4
PC-3 [19] = assay: Induction of apoptosis in human PC3 cells assessed as necrotic cells at 20 uM after 12 hrs by Annexin V-FITC/propidium iodide staining based flow cytometry (reference value: 0.98%); assay type: functional; in short: as §4
PC-3 [20] = assay: Induction of apoptosis in human PC3 cells assessed as early apoptotic cells at 20 uM after 24 hrs by Annexin V-FITC/propidium iodide staining based flow cytometry (reference value: 0.79%); assay type: functional; in short: as §4
DU-145 [21] = assay: Induction of apoptosis in human DU145 cells assessed as late apoptotic cells at 20 uM after 4 hrs by Annexin V-FITC/propidium iodide staining based flow cytometry (reference value: 1.53%); assay type: functional; in short: as §4
DU-145 [22] = assay: Induction of apoptosis in human DU145 cells assessed as necrotic cells at 20 uM after 8 hrs by Annexin V-FITC/propidium iodide staining based flow cytometry (reference value: 0.21%); assay type: functional; in short: as §4
DU-145 [23] = assay: Induction of apoptosis in human DU145 cells assessed as early apoptotic cells at 20 uM after 24 hrs by Annexin V-FITC/propidium iodide staining based flow cytometry (reference value: 1.60%); assay type: functional; in short: as §4
DU-145 [24] = assay: Induction of apoptosis in human DU145 cells at 20 uM by Annexin V-FITC/propidium iodide staining based flow cytometry; assay type: functional, cell-based; details: TDE = time-dependent effect; in short: as §4
DU-145 [25] = assay: Induction of apoptosis in human DU145 cells assessed as cleaved caspase-3 level at 20 uM after 12 hrs by western blot analysis; assay type: functional, cell-based
In short: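 Cells exposed to 20 μM for the stated times. Lysis in RIPA plus protease inhibitors, BCA protein assay, equal protein on 12% SDS-PAGE, transfer to nitrocellulose. Blocking in 5% milk/TBST 1 h; primary antibodies overnight at 4 °C; secondary 1:2000 for 45 min; ECL detection. GAPDH served as loading control.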

DU-145 [26] = assay: Induction of ROS generation in human DU145 cells at 20 uM pretreated for 1 hr with 5 mM antioxidant NAC measured after 24 hrs by DCFH-DA staining based flow cytometry; assay type: functional, cell-based
In short: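 Cells in RPMI 1640 with 10% FBS, 5% CO2, 37 °C, treated at 50−70% confluence (DMSO vehicle). After exposure, cells were loaded with 10 μM DCFH-DA for 30 min at 37 °C, washed, resuspended in PBS, and read at once by flow cytometry. For NAC runs, cells got 5 mM NAC 1 h before compound. ROS reported as ratio relative to untreated control.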

In the case of `C=C[C@@](C)(O)CC[C@@H]1C(C)=CC[C@@H]2C(C)(C)CCC[C@@]12C`, the Activity (DU-145 [1]) is reported as “inactive”, the inhibition [2] is reported as “Active” and the inhibition [3] is reported as “inactive”. The inhibition [4] was “Active”, the inhibition [5] was “inactive” and the Activity [6] was “Dose-dependent effect”. It also gave an IC50 (NCI-H292) of 17.1 µM, an IC50 [7] of 53.9 µM and an Activity [8] of 82.5%. It also gave an Activity [9] of 10.9%, an Activity (DU-145 [10]) of 21.68% and an Activity (DU-145 [11]) of 12.9%. The inhibition [12] was “tde”, the inhibition [13] was “tde” and the inhibition [14] was “Active”. The Activity (PC-3 [15]) was “Active”, the Activity (PC-3 [16]) was 12.94% and the Activity (PC-3 [17]) was 2.95%. It also gave an Activity (PC-3 [18]) of 3.51%, an Activity (PC-3 [19]) of 4.68% and an Activity (PC-3 [20]) of 1.61%. The Activity (DU-145 [21]) was 9.26%, the Activity (DU-145 [22]) was 2.44% and the Activity (DU-145 [23]) was 7.16%. For the same molecule, the Activity (DU-145 [24]) was “tde”, the Activity (DU-145 [25]) was “Active” and the Activity (DU-145 [26]) was “inactive”.
